In the library only some 3.3% were active in any assay of this set; here they are far more common.
FXN GAA850 act: activators of GAA850 frataxin (FXN) promoter; HEK293 lucGAA850 FXN promoter luciferase reporter, 24 h; percent of 10 µM SAHA response; activation, % at 6 µM; hit rate 0.56% among 360,000; AID 540364;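 active = activation above the average of all compounds screened plus 3 SD, cutoff fixed separately per campaign, cut at about 7.5% in these data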;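 note: 0% = DMSO wells and 100% = 10 µM SAHA wells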
AHR act: activates the human aryl hydrocarbon receptor | P35869 | AHR-responsive luciferase reporter cells, luminescence | activation, % at 5 µM | hit rate 2.5% among 320,000 | AID 2796; in the data active = activation above about 47%;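 note: 0% = vehicle wells and 100% = reference agonist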
ABCB6 inh MLPCN: human ABCB6 transporter inhibition; Q9NP58; K562-ABCB6 porphyrin accumulation, flow cytometry, 1 h; hits give low values; fluorescence ratio to DMSO, % at 10 µM; hit rate 0.19% among 360,000; AID 602162;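 active = fluorescence ratio to DMSO below 75%, the collection mean minus 3 SD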;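 note: signal is porphyrin accumulated inside mitochondria; 100% equals median channel fluorescence of DMSO control wells; lower ratio means ABCB6 inhibition with less porphyrin fluorescence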
STAT3 act: increases IL-6 driven STAT3 reporter signal; hit rate 0.91% among 190,000; activation (% of control), % at 5.6 µM; AID 871; U3A cells, IL-6 STAT3-luciferase reporter, luminescence; 100% = signal with IL-6 EC80 alone;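 active = activation above the screen-wide mean of compound activation plus 3 SD, cut at about 130% in these data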;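 note: 0% = background luminescence of wells with medium and substrate only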
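Material: STAT3-luciferase reporter U3A cells. Controls: IL-6-treated wells, 100% activation. Read-out: % activation versus median of IL-6-stimulated wells. Probe or stimulus: IL-6 stimulus at 33 ng/mL final. Timing: compound 1 h, then IL-6 6 h at 37 °C. Signal: reporter luminescence signal.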
An asterisk follows results filed as active; nt = no result shown.

SMILES | FXN GAA850 act | AHR act | ABCB6 inh MLPCN | STAT3 act
COc1ccc(/C=N/NC(=O)c2c(C)n(C)c3ccc(OC)cc23)c(OC)c1 | 0 | 17 | 104 | 97
COCCNc1nc(SC)nc2sc3c(c12)CCN(C)C3 | 1 | 5 | 103 | nt
Cc1[nH]c2ccccc2c1N=Nc1ccc(F)cc1 | 3 | 67* | 89 | 125
Cc1ccc(CN(CCO)CCO)cc1 | -1 | 1 | 92 | 104
COc1cc(NC(=O)c2cc3ccccc3o2)c(OC)cc1Cl | 4 | 62* | 96 | 154*
COC(=O)c1cn(CC(=O)Nc2ccc(OC)cc2)c2ccccc12 | -1 | 0 | 102 | nt
O=C(Nc1ccc(Br)cn1)c1ccc2ccccc2c1 | 1 | 48* | 99 | nt
COc1cccc(OC)c1C(=O)Nc1ccc(N2CCCC2)cc1 | 1 | 50* | 101 | nt
CC(=O)c1sc(-c2ccccc2)cc1N | 3 | 20 | 103 | nt
C/C(=N\NC(=O)c1ccc(OC2OCCOC2Oc2ccc(C(=O)N/N=C(\C)c3ccncc3)cc2)cc1)c1ccncc1 (stereo not given) | -2 | 3 | 94 | nt
Nc1nc(-c2ccccc2)c(N=Nc2cccc3ccccc23)s1 | 3 | 70* | 96 | 111
O=C(c1ccc(S(=O)(=O)Nc2cccc(C(F)(F)F)c2)cc1)N1CCOCC1 | -1 | -2 | 97 | nt
COCCn1nnnc1SCC(=O)Nc1ccc2c(c1)OCO2 | -1 | 68* | 100 | 98
COc1ccc(NC(=O)COC(=O)CCc2ccc(S(=O)(=O)N3CCOCC3)cc2)cc1Cl | 1 | 1 | 101 | nt
Cc1c(/C=N/NC(=O)c2ccccc2O)c2ccccn2c1C(=O)c1ccc(F)cc1 | 1 | 53* | 90 | 103
Oc1ccc(/C=N/n2cc(-c3ccccc3)[nH]c2=S)cc1 | -1 | 64* | 98 | 111
COc1ccccc1CC(=O)Nc1ccc2[nH]ncc2c1 | -2 | 5 | 109 | nt
CCCn1c(N)c(C(=O)CSc2nc3ccccc3n2CCC#N)c(=O)n(C)c1=O | 1 | 53* | 92 | 98
O=C(N/N=C/c1c[nH]c2ccccc12)c1cccc([N+](=O)[O-])c1 | 3 | 70* | 99 | 126
Cc1nn(Cc2ccc(F)cc2)c(Cl)c1/C=N/NC(=O)c1ccccc1 | 0 | 15 | 97 | 92
COc1ccc(OCc2cc(C(=O)N3CCSCC3)no2)c(Cl)c1 | 3 | 2 | 99 | nt
COCCCn1c(=O)c2ccccc2n(Cc2cccc(C)c2)c1=O | -1 | -2 | 95 | nt
Cc1ccc(S(=O)(=O)N(C)c2ccc(OCC(=O)Nc3nc4c(ccc5ccccc54)s3)cc2)cc1 | 0 | 47* | 95 | 103
CSc1cccc(NC(=O)Nc2nc3c(C)cccc3s2)c1 | 1 | 119* | 92 | nt
COCn1c(-c2cccc(Br)c2)nc2ccccc21 | -2 | 53* | 103 | 106
SMILES | FXN GAA850 act | AHR act | ABCB6 inh MLPCN | STAT3 act
CCOC(=O)c1c(C)[nH]c(C(=O)OCC(=O)Nc2sccc2C(N)=O)c1C | -7 | 53* | 90 | nt
Cc1ccc(C(=O)NC(N2CCCC2)C(Cl)(Cl)Cl)cc1 (stereo not given) | 0 | 1 | 93 | 104
Brc1cccc(CN2CCN(c3ncccn3)CC2)c1 | 2 | nt | 98 | nt
Cc1ccc(NC(=O)CSc2ccc(-c3cccnc3)nn2)cc1 | 1 | 25 | 100 | nt
COc1ccccc1NC(=O)c1c(C)oc2c1CCCC2 | 1 | 60* | 100 | 87
Nc1[nH]nc2c1NN(c1ccc(Cl)cc1Cl)N2 | 0 | 75* | 101 | 97
COc1cc2c(cc1OC)CN(Cc1cc(=O)oc3cc(C)c(C)cc13)CC2 | 1 | 12 | 100 | 104
Cn1nc(C(F)(F)F)c(C(=O)Nc2ccc(F)cc2F)c1Oc1cccc(Cl)c1 | -3 | -4 | 97 | 95
Cc1ccc(Nc2nc(N)nc(CSCCO)n2)cc1 | 3 | 48* | 104 | 119
COc1ccccc1C(C)NC(=O)c1ccc(S(=O)(=O)NCc2ccco2)cc1 (stereo not given) | 2 | 0 | 95 | nt
CCC1CCCCN1C(=O)c1sc2ncnc(N(CC)CC)c2c1C (stereo not given) | 0 | 59* | 101 | 100
CCOc1ccccc1NC(=O)Cn1[nH]c(=O)c2ccccc2c1=O | -3 | 64* | 97 | 84
Cc1nnc(NC(=O)c2csc3c2CCC(C)C3)s1 (stereo not given) | 2 | 15 | 100 | 95
Cc1nc(C(F)(F)F)ccc1C(=O)NCC(O)c1ccccc1 (stereo not given) | 2 | 71* | 95 | nt
CN(N=O)c1ccc(CC2CCc3ccccc32)cc1 (stereo not given) | 3 | nt | 91 | nt
C=CCn1c(SCC(C)=O)nc2sc3c(c2c1=O)CCC3 | 2 | 0 | 102 | nt
COc1cc(NC(=O)c2ccccc2F)c(OC)cc1NC(=O)CN1CCOCC1 | 2 | 51* | 100 | 84
COc1c2ccc(OCC/C(C)=C/C(=O)C=C(C)C)cc2nc2occc12 | 1 | 76* | 102 | nt
O=C(NC(=S)Nc1cccc2cccnc12)c1cccs1 | 4 | 70* | 116 | 101
CCc1ccc(NC(=O)C2CC(=O)N(C(C)C)C2)cc1 (stereo not given) | 0 | 78* | 101 | 100
O=C(CNC(=O)c1ccccc1Cl)NCCc1cccs1 | 1 | 11 | 104 | nt
Cc1ccc(/C(O)=C2\C(=O)C(=O)N(CC(C)O)C2c2ccc(N(C)C)cc2)cc1 (stereo not given) | -1 | 1 | 101 | 102
CCN(CC)S(=O)(=O)c1ccc(C(=O)NC2=C(C(=O)OC)SCC2)cc1 | 2 | -6 | 98 | 81
O=c1cc(-c2ccc(O)c(O)c2)oc2cc(O)cc(O)c12 | 11* | -3 | 96 | nt
COc1cc(C(=O)O)cc(NC(=O)c2cccs2)c1OC | 4 | 2 | 98 | 98
SMILES | FXN GAA850 act | AHR act | ABCB6 inh MLPCN | STAT3 act
Fc1ccc2[nH]c3c(NCCN4CCOCC4)ncnc3c2c1 | -1 | 75* | 103 | 120
COc1ccc(Nc2nc(N)nc(CSc3n[nH]c(-c4ccccc4)n3)n2)cc1 | 2 | 49* | 98 | 97
Oc1oc(-c2ccccc2)nc1C=NCc1ccncc1 | -1 | 70* | 97 | 113
CNc1[nH]c(=O)[nH]c(=O)c1N=Nc1cc(Cl)ccc1Cl | 1 | 6 | 98 | nt
CN(c1cccc(NC(=O)Nc2cccc(Cl)c2)c1)S(C)(=O)=O | -2 | 77* | 92 | 94
O=C(Nc1nnc(Cc2ccccc2)s1)c1ccccc1 | 3 | 54* | 101 | nt
CCNC(=S)NNC(=O)c1ccccc1OC(F)F | 1 | 0 | 104 | 101
Cn1cnc([N+](=O)[O-])c1S(=O)(=O)Oc1cccc2ccccc12 | 1 | nt | 108 | nt
CCOc1cc(NC(=O)c2ccco2)c(OCC)cc1NC(=O)Cc1cccc(OC)c1 | 3 | 54* | 96 | 96
c1ccc2c(-c3nnc(SCc4cn5ccccc5n4)o3)c[nH]c2c1 | 1 | -2 | nt | 91
O=C(CCCNC(=O)c1ccc(Cl)cc1)Nc1ccc(Br)cc1 | 4 | 71* | 93 | nt
CC(C)n1cc(/C=C2/NC(=O)N(c3cccc(Cl)c3)C2=O)c2ccccc21 | -6 | 63* | 98 | 101
Cc1cc2ccccn2c1C(=O)c1cc([N+](=O)[O-])cc([N+](=O)[O-])c1 | 2 | -1 | 102 | 90
O=C(Nc1ccccc1O)c1cccc(NC(=O)c2ccco2)c1 | 1 | 54* | 96 | nt

Screening results as filed in PubChem BioAssay.
